ChEMBL document CHEMBL4834419 (J Med Chem, 2021)
In brackets after ≈: the same amount, converted by molar mass. Activity calls are given as the source filed them. The calls are words filed in the database; no cut-off is given here.

Key:
HepG2 [1] = assay: Cytotoxicity against human HepG2 cells assessed as reduction in cell viability up to 100 uM incubated for 48 hrs by WST-1 assay; type: cell-based; settings: hepg2, 48 h
Summary of the method: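 HepG2 cells were seeded at 3 × 10⁴/well and grown 24 h. Medium was then switched to DMEM with 1% FCS containing compound in 0.1% DMSO; 0.1% DMSO alone was the negative control. After 48 h, WST-1 was added and absorbance read at 450/620 nm after 45 min. Four experiments in duplicate.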

[2] = Half life in mouse at 10 mg/kg, po; type: ADME, organism-based; settings: in vivo
Summary of the method: (§1)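 Mice, n = 3, received a single oral dose of 10 mg/kg in water with 1% hydroxypropyl methylcellulose/Tween 80 (99:1). Tail-vein blood was drawn at 30 and 60 min and tissue collected at 3 h. Compound was quantified by LC−MS and PK derived by noncompartmental analysis.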

[3] = biological target: T1, Retinoic acid receptor RXR-gamma (Homo sapiens, UniProt P48443); assay: Agonist activity at human RXRgamma transfected in human HEK293T cells co-expressing pFR/pRL-Luc incubated for 14 to 16 hrs by hybrid reporter gene assay; type: cell-based
T1 sequence (P48443 whole entry): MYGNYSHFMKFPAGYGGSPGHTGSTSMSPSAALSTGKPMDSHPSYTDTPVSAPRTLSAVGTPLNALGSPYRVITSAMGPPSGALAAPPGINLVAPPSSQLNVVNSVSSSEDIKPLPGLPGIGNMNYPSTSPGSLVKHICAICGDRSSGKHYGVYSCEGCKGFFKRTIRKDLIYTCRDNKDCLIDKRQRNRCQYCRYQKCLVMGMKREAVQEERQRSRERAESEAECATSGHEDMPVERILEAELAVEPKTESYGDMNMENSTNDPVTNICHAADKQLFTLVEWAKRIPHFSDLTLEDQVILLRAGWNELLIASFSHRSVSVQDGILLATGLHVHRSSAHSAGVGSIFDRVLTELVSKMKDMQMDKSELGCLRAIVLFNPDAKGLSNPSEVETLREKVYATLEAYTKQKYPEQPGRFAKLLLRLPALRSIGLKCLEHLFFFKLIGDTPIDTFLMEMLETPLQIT

[4] = Aqueous solubility of compound in pH 8 phosphate buffer incubated for 1 hr by HPLC analysis; type: physicochemical
Summary of the method: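 Solubility was measured with 3 mg compound in 2 mL 0.1 M phosphate buffer, pH 8, shaken 1 h at 37 °C. The mixture was pressed through a Uniprep filter and the dissolved compound in the filtrate quantified by HPLC against an external calibration; three independent experiments.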

[5] = biological target: T2, Nuclear receptor subfamily 1 group I member 3 (Homo sapiens, UniProt Q14994); assay: Agonist activity against human CAR in human HEK293T cells co-expressing pFR/pRL-Luc assessed as receptor activation at 10 uM incubated for 14 to 16 hrs by hybrid reporter gene assay relative to bexarotene; type: cell-based; settings: time 14-16 hrs
T2 sequence (Q14994 whole entry): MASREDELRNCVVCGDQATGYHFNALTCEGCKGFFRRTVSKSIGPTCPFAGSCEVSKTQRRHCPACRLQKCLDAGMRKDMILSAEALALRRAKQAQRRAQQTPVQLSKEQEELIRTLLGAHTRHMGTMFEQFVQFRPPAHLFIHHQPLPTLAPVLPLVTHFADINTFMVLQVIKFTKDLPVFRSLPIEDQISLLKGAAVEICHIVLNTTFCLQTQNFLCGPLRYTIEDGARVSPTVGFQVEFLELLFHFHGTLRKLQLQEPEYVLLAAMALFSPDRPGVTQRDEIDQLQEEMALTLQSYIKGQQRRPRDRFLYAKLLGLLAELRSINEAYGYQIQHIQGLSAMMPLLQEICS
Summary of the method: (§2)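 Gal4 hybrid reporter assay in HEK293T cells, seeded 24 h before transfection (Lipofectamine LTX, Opti-MEM) with pFR-Luc, pRL-SV40 and pFA-CMV plasmid carrying the hinge region and LBD of the human receptor. After 5 h, compound added in 0.1% DMSO, with 0.1% DMSO alone as untreated control. Dual-Glo luciferase read after 14−16 h; firefly/renilla normalized; duplicates, ≥2 independent experiments.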

[6] = biological target: T3, Retinoic acid receptor RXR-alpha (Homo sapiens, UniProt P19793); assay: (§3) Agonist activity at human RXRalpha transfected in human HEK293T cells co-expressing pFR/pRL-Luc incubated for 14 to 16 hrs by hybrid reporter gene assay; type: cell-based
T3 sequence (P19793 whole entry): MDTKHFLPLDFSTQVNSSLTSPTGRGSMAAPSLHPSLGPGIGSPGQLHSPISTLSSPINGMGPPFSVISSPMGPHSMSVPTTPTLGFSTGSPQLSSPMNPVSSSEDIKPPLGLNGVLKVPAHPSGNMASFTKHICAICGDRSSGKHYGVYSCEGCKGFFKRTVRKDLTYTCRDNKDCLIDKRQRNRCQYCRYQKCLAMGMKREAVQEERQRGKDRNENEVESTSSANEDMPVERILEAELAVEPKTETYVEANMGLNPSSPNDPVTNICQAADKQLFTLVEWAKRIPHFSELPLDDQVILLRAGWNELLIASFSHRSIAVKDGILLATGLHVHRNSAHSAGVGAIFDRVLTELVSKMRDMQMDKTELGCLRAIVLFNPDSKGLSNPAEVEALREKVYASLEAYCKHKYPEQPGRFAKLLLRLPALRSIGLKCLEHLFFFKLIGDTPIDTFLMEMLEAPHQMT

[7] = Metabolic stability in Sprague-Dawley rat liver microsomes assessed as compound degradation at 10 uM incubated for 60 min by HPLC analysis; type: ADME; settings: 1 h
Summary of the method: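 Compound at 10 μM final in 0.1 M phosphate, pH 7.4, was preincubated 5 min at 37 °C with an NADPH-regenerating system. Sprague-Dawley rat liver microsomes were then added. Reactions were stopped with ice-cold methanol at 0, 15, 30 and 60 min and remaining compound quantified by HPLC against an external calibration. Controls: no NADPH, heat-inactivated microsomes. Three independent experiments.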

[8] = Cmax in mouse at 10 mg/kg, po; type: ADME, organism-based; parameters: route oral, dose 10 mg/kg; settings: in vivo; summary of the method: as §1
[9] = biological target: T4, Retinoic acid receptor RXR-beta (Homo sapiens) (UniProt P28702); assay: Agonist activity at human RXRbeta transfected in human HEK293T cells co-expressing pFR/pRL-Luc incubated for 14 to 16 hrs by hybrid reporter gene assay; type: cell-based; settings: time 14-16 hrs
T4 sequence (whole entry): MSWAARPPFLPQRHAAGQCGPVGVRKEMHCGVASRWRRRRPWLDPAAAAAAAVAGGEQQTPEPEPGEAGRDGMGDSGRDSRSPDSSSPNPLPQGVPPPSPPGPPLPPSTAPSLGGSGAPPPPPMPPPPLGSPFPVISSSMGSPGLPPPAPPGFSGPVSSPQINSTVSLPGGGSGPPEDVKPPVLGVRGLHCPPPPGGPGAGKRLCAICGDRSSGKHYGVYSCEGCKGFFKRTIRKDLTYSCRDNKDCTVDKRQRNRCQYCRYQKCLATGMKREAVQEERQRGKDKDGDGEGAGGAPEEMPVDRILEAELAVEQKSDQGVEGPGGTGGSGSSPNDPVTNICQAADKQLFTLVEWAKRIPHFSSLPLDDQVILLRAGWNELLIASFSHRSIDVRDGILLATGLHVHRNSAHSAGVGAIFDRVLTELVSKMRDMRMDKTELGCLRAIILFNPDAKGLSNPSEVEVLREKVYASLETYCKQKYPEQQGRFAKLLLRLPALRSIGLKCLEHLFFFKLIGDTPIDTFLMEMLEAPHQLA

[10] = biological target: T5, Retinoic acid receptor RXR-alpha (Homo sapiens) (UniProt P19793); assay: Agonist activity at human RXRalpha transfected in human HEK293T cells co-expressing pFR/pRL-Luc at 30 uM incubated for 14 to 16 hrs by hybrid reporter gene assay; type: cell-based; settings: time 14-16 hrs; summary of the method: as §2
T5 sequence (whole entry): T3 sequence (P19793 whole entry)

[11] = biological target: T5, Retinoic acid receptor RXR-alpha (Homo sapiens); assay: as §3; type: cell-based; settings: time 14-16 hrs
[12] = biological target: T4, Retinoic acid receptor RXR-beta (Homo sapiens); assay: Agonist activity at human RXRbeta transfected in human HEK293T cells co-expressing pFR/pRL-Luc at 30 uM incubated for 14 to 16 hrs by hybrid reporter gene assay; type: cell-based; settings: time 14-16 hrs; summary of the method: as §2
[13] = biological target: T6, Retinoic acid receptor RXR-gamma (Homo sapiens) (UniProt P48443); assay: Agonist activity at human RXRgamma transfected in human HEK293T cells co-expressing pFR/pRL-Luc at 30 uM incubated for 14 to 16 hrs by hybrid reporter gene assay; type: cell-based; settings: time 14-16 hrs; summary of the method: as §2
T6 sequence (whole entry): T1 sequence (P48443 whole entry)

[14] = Plasma concentration in mouse at 10 mg/kg, po measure after 3 hrs; type: ADME, organism-based; summary of the method: as §1
[15] = Cmax in po dosed rat; type: ADME, organism-based; parameters: route oral; settings: in vivo
[16] = Half life in po dosed rat; type: ADME, organism-based; settings: in vivo
HepG2 [17] = assay: Cytotoxicity against human HepG2 cells assessed as reduction in cell viability incubated for 48 hrs by WST-1 assay; settings: HepG2, 48 h

O=C(O)CCc1nc(-c2ccccc2)c(-c2cc(C(F)(F)F)cc(C(F)(F)F)c2)o1
Activity (HepG2 [1]): Non-Toxic | half-life [2]: > 3 h | EC50 [3]: 50 nM | solubility at 1 h ([4]; phosphate buffer, pH 8): 146 µg/mL (≈ 340 µM) | Activity [5]: 4% | EC50 [6]: 50 nM | Stabilty [7]: Stable | Cmax [8]: 33000 ng/mL

CN(C)c1cccc(-c2oc(CCC(=O)O)nc2-c2ccccc2)c1
Activity [9]: inactive | Activity [10]: inactive | Activity [11]: inactive | Activity [12]: inactive | Activity [13]: inactive

O=C(O)CCc1cc(-c2cc(Cl)cc(Cl)c2)n(-c2ccc(Cl)cc2)n1
Activity (HepG2 [1]): Non-Toxic | EC50 [3]: 1500 nM | Activity [5]: 15% | EC50 [6]: 300 nM | concentration at 3 h [14]: 35000 ng/mL | Stabilty [7]: Stable

C=C(c1ccc(C(=O)O)cc1)c1cc2c(cc1C)C(C)(C)CCC2(C)C [BEXAROTENE]
solubility ([4]; buffer, pH 8, 1 h): 0.3 µg/mL (≈ 0.861 µM) | Cmax [15]: 600 ng/mL | half-life [16]: 1.2 h | IC50 (HepG2 [17]): 20000 nM
